In ChEMBL document CHEMBL4673340 (J Med Chem, 2020):
Activity calls are given as the source filed them. No cut-off for these calls is given here.

Experiments:
NCI-H209 [1] = assay: Potentiation of TMZ-induced antitumor activity against human NCI-H209 cells xenografted in BALB/c nude mouse assessed as tumor relapse rate at […], po BID for 28 days and co-treated with 50 mg/kg, po QD TMZ for 5 consecutive days at start of study and again 14 days later and measured after 68 days; format: functional, organism-based; conditions: time 28.0 day
NCI-H209 [2] = assay: Potentiation of TMZ-induced antitumor activity against human NCI-H209 cells xenografted in BALB/c nude mouse assessed as inhibition of tumor growth at […], po BID for 28 days and co-treated with 50 mg/kg, po QD TMZ for 5 consecutive days at start of study and again 14 days later; format: functional, organism-based; conditions: time 28.0 day
[3] = Toxicity in BALB/c nude mouse xenografted with human MDA-MB-436 cells assessed as effect on animal mortality at 1.6 to […], po BID for 28 days followed by treatment was interruption and monitored for additional 2 months; format: organism-based; conditions: in vivo, dose 1.6-3.1 mg/kg, time 28 day
MDA-MB-436 = assay: Antitumor activity against human MDA-MB-436 cells xenografted in BALB/c nude mouse assessed as inhibition of tumor growth at 1.6 to […], po BID for 28 days followed by treatment was interruption and monitored for additional 2 months; format: functional, organism-based; conditions: dose lower […], dose upper […], time 28.0 day
[4] = Ratio of drug level in brain to plasma of C57BL/6 mouse brain at 10 mg/kg, po after 1 hrs; format: ADME, organism-based
How it was run: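 C57BL/6 mice were given 10 mg/kg po in 0.5% MC and sampled at 1, 2 and 4 h. Brain was homogenized in 3 volumes of saline, and brain and plasma were protein-precipitated with acetonitrile, then measured by LC-MS/MS. Brain (ng/g) was expressed as a percentage of plasma (ng/mL). Values are means of three mice.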

[5] = Drug level in C57BL/6 mouse brain at 10 mg/kg, po after 4 hrs; format: ADME, organism-based; conditions: read-out: Drug uptake
How it was run: (§1)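 C57BL/6 mice (n=3) dosed orally at 10 mg/kg in 0.5% MC. Plasma and brain are sampled at 1, 2 and 4 h. Brain is homogenized in 3 volumes of saline, then acetonitrile protein precipitation; plasma is likewise precipitated. Both are analysed by LC–MS/MS and reported as means.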

[6] = Toxicity in BALB/c nude mouse xenografted with human NCI-H209 cells assessed as induction of body weight loss at […], po BID for 28 days and co-treated with 50 mg/kg, po QD TMZ for 5 consecutive days at start of study and again 14 days later relative to TMZ alone; format: organism-based; conditions: in vivo, dose 0.75 mg/kg, time 28 day
[7] = Drug level in C57BL/6 mouse plasma at 10 mg/kg, po after 4 hrs; format: ADME, organism-based; how it was run: as §1
[8] = target: Solute carrier organic anion transporter family member 1B3 (Homo sapiens, UniProt Q9NPD5); assay: Inhibition of OATP1B3 (unknown origin)
Sequence of Solute carrier organic anion transporter family member 1B3 (Q9NPD5 whole entry): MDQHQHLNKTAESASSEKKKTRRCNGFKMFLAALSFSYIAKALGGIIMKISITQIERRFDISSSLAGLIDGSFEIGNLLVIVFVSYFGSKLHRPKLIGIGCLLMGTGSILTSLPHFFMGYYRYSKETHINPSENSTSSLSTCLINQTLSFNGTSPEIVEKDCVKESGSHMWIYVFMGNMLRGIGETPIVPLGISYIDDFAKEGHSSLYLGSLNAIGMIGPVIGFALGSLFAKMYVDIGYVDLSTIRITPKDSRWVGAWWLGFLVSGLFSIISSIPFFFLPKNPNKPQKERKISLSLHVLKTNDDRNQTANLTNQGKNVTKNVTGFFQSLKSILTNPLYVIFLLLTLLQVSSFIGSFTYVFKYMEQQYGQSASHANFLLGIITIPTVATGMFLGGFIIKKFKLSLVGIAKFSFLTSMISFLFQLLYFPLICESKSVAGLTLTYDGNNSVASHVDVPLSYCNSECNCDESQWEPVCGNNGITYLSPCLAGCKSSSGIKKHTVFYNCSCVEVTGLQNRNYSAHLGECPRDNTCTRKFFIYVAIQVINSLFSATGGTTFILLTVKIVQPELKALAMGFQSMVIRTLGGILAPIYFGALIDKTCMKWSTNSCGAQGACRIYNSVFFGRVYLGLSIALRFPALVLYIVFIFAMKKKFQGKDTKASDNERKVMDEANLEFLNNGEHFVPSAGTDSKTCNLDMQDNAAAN

[9] = target: Broad substrate specificity ATP-binding cassette transporter ABCG2 (Homo sapiens, UniProt Q9UNQ0); assay: Inhibition of BCRP (unknown origin) up to 30 uM
Sequence of Broad substrate specificity ATP-binding cassette transporter ABCG2 (Q9UNQ0 whole entry): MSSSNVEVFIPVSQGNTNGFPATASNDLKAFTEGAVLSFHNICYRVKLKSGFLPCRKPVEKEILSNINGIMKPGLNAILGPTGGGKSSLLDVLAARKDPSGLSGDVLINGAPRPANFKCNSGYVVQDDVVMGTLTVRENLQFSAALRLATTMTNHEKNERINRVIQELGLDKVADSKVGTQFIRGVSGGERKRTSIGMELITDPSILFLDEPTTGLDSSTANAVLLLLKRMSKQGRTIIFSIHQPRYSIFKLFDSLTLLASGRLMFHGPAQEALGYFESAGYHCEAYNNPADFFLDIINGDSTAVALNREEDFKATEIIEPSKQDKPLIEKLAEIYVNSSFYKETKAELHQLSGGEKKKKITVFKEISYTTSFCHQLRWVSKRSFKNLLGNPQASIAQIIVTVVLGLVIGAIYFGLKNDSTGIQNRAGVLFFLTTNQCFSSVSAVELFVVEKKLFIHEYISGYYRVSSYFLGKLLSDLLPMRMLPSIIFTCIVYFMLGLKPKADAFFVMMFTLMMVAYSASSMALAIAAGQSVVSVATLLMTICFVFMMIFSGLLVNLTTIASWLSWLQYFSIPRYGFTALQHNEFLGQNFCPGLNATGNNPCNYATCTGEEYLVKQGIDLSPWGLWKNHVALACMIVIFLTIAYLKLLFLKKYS

BCRP = BCRP (Homo sapiens, UniProt Q9UNQ0); assay: Inhibition of BCRP (unknown origin) at 30 uM; conditions: not told
Sequence of BCRP (Q9UNQ0 whole entry): as above

[10] = Tmax in Beagle dog at 2 mg/kg, po by LC-MS/MS analysis; format: ADME, organism-based, Canis lupus familiaris; conditions: in vivo
How it was run: (§2)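 Beagle dogs, three per group. iv 1 mg/kg in 25% DMA in water; oral 2 mg/kg. Values are means of three dogs.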

[11] = Half life in Beagle dog at 2 mg/kg, po by LC-MS/MS analysis; format: ADME, organism-based, Canis lupus familiaris; conditions: in vivo
How it was run: (§3)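 Three Beagle dogs; iv dose 1 mg/kg in 25% DMA in water; oral dose 2 mg/kg in 0.5% CMC-Na. Plasma drug concentrations are measured by LC–MS/MS. Values are the mean of three dogs.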

[12] = Volume of distribution at steady state in Beagle dog at 1 mg/kg, iv by LC-MS/MS analysis; format: ADME, organism-based, Canis lupus familiaris; conditions: in vivo, read-out: Vdss; how it was run: as §2
[13] = Clearance in Beagle dog at 1 mg/kg, iv by LC-MS/MS analysis; format: ADME, organism-based, Canis lupus familiaris; conditions: in vivo; how it was run: as §3
[14] = Half life in Beagle dog at 1 mg/kg, iv by LC-MS/MS analysis; format: ADME, organism-based, Canis lupus familiaris; conditions: in vivo; how it was run: as §3
[15] = AUC (0 to infinity) in Beagle dog at 1 mg/kg, iv by LC-MS/MS analysis; format: ADME, organism-based, Canis lupus familiaris; parameters: time infinity, route intravenous, dose 1 mg/kg; conditions: in vivo; how it was run: as §3
[16] = Volume of distribution at steady state in Sprague-Dawley rat at 2 mg/kg, iv by LC-MS/MS analysis; format: ADME, organism-based; conditions: in vivo, read-out: Vdss
How it was run: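 Pharmacokinetics in Sprague-Dawley rats, three per group. iv 2 mg/kg in 38% DMA in water; po 5 mg/kg. Plasma was protein-precipitated, diluted with water and analysed by LC-MS/MS using an acetonitrile/0.1% formic acid gradient. Values are means of three rats.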

[17] = Unbound fraction in dog plasma; format: ADME, cell-free, Canis lupus familiaris
[18] = Unbound fraction in rat plasma; format: ADME, cell-free
[19] = Antiproliferation activity against human UWB1289 cells expressing BRCA1 mutant incubated for 7 days by CellTiter-Glo luminescent cell viability assay; format: functional, cell-based; conditions: UWB1289, 168 h
How it was run: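 Seeding density is set per line for log growth over 7 days. Cells attach 16 h, then are treated in duplicate with a 10-point dilution series for 7 days. CellTiter-Glo luminescence (ATP) is read, and viability is expressed relative to mock-treated control. EC50 is the mean of three independent experiments run in triplicate.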

[20] = Clearance in rat liver microsomes; format: ADME, Microsome
Cytochrome P450 3A4 = Cytochrome P450 3A4 (Homo sapiens, UniProt P08684); assay: Inhibition of CYP3A4 (unknown origin); format: ADME
Sequence of Cytochrome P450 3A4 (P08684 whole entry): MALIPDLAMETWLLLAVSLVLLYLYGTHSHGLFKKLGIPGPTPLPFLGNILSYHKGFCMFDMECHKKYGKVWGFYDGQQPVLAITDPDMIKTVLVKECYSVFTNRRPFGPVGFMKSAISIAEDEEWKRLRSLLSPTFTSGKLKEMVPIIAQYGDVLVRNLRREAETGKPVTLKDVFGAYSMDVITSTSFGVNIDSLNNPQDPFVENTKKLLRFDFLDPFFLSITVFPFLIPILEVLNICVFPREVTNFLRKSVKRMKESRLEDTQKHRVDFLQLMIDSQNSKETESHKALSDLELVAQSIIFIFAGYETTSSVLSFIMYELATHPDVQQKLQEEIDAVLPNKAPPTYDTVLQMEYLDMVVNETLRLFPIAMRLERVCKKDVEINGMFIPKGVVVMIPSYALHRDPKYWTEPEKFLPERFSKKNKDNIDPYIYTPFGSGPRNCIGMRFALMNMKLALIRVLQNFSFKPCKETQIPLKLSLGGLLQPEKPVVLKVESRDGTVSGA

Cytochrome P450 2C8 = Cytochrome P450 2C8 (Homo sapiens, UniProt P10632); assay: Inhibition of CYP2C8 (unknown origin); format: ADME
Sequence of Cytochrome P450 2C8 (P10632 whole entry): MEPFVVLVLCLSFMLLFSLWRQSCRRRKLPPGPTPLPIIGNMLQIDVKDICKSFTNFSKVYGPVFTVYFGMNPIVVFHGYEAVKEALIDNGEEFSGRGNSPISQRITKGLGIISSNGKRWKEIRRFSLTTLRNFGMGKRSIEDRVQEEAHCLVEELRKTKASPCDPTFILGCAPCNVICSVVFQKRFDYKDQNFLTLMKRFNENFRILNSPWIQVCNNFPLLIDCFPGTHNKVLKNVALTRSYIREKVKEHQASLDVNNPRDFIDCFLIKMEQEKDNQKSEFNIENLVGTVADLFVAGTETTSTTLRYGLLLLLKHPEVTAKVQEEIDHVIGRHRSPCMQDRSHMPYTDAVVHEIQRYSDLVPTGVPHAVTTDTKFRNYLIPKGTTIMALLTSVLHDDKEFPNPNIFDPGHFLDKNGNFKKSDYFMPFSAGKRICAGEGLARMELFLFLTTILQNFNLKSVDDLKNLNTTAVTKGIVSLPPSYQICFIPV

[21] = target: Protein mono-ADP-ribosyltransferase PARP6 (Homo sapiens, UniProt Q2NL67); assay: Inhibition of PARP-6 (unknown origin) pre-incubated for 30 mins before addition of activated DNA and NAD by chemiluminescent assay
Sequence of Protein mono-ADP-ribosyltransferase PARP6 (Q2NL67 whole entry, canonical isoform): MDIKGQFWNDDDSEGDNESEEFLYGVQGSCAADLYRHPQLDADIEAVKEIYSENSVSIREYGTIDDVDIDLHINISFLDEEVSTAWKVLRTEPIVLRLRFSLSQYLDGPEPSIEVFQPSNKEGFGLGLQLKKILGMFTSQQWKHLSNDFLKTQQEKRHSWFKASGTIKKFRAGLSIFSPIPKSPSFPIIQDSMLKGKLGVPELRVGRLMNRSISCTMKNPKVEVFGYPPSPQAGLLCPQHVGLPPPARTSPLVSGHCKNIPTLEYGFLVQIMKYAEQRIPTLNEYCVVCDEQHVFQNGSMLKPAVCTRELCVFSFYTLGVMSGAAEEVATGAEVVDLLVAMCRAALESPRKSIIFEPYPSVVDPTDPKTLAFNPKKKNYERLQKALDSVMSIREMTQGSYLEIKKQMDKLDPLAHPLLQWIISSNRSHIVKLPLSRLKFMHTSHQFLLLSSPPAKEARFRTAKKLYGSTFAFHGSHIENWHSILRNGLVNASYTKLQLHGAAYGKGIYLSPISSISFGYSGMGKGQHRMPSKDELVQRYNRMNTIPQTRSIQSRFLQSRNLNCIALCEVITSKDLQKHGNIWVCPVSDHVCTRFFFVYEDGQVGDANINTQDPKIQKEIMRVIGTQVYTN
How it was run: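 Chemiluminescent kit assay. Histone-coated wells were incubated for 30 min with the PARP isoform and increasing inhibitor concentrations. A substrate mix of NAD plus biotinylated NAD with activated DNA was then added. The biotinylated PARylation product was read with streptavidin-HRP and HRP substrate. IC50 was taken from residual enzyme activity across the concentration series.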

[22] = Oral bioavailability in ICR mouse at 10 mg/kg by LC-MS/MS analysis; format: ADME, organism-based; conditions: in vivo
How it was run: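 Three ICR mice per arm. iv dose 1 mg/kg in 5% DMA in water; oral dose 10 mg/kg in 0.5% MC. Plasma was processed by protein precipitation, diluted with water and quantified by LC-MS/MS (C18 column, acetonitrile/0.1% formic acid gradient). Values are means of three animals.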

[23] = target: Poly [ADP-ribose] polymerase 2 (Homo sapiens, UniProt Q9UGN5); assay: Inhibition of PARP-2 (unknown origin) pre-incubated for 30 mins before addition of activated DNA and NAD by chemiluminescent assay
Sequence of Poly [ADP-ribose] polymerase 2 (Q9UGN5 whole entry): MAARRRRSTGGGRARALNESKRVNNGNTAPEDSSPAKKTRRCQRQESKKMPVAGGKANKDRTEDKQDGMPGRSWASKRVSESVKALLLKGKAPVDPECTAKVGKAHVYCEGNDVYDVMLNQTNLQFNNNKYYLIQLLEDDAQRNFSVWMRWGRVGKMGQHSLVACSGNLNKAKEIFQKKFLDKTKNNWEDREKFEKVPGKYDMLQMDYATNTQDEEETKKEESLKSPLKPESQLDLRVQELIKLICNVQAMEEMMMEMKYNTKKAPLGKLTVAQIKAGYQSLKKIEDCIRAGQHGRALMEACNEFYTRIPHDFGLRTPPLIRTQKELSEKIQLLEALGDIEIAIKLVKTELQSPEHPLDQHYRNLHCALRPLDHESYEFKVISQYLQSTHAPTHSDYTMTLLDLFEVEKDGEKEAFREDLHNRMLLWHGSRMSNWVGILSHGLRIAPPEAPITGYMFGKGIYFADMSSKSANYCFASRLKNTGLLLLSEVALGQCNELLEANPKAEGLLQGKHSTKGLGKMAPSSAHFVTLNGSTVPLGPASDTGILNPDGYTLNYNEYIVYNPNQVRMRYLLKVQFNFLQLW

[24] = Inhibition of PARylation in PBMC in patient with ovarian cancer at >= 10 mg BID during phase I study; format: functional, Homo sapiens; conditions: dose mg >=10
[25] = Half life in Sprague-Dawley rat at 5 mg/kg, po by LC-MS/MS analysis; conditions: in vivo

Compound: C[C@]12CCCN1CC1=NNC(=O)c3cc(F)cc4[nH]c2c1c34 [PAMIPARIB]
- Activity (NCI-H209 [1]): Active
- TGI (NCI-H209 [2]): Active
- Activity [3]: Non-Toxic
- TGI (MDA-MB-436): Dose-dependent effect
- BPR [4]: 17.4%
- concentration at 4 h [5]: 135 ng/g
- Activity [6]: Non-Toxic
- concentration at 4 h [7]: 707 ng/mL
- IC50 [8]: 19.4 µM
- inhibition (INH) [9]: Not Active
- inhibition at 30 µM (BCRP): 43%
- Tmax [10]: 0.417 h
- half-life [11]: 3.62 h
- Vd [12]: 2.09 L/kg
- CL [13]: 15.2 mL/min/kg
- half-life [14]: 2.07 h
- AUC(0-inf) [15]: 1080 ng·h/mL
- Vd [16]: 6.92 L/kg
- fraction unbound [17]: 0.21
- fraction unbound [18]: 0.151
- EC50 [19]: 0.0538 µM
- microsomal CLint [20]: 7.2 µL/min/mg
- IC50 (Cytochrome P450 3A4): > 10 µM
- IC50 (Cytochrome P450 2C8): > 10 µM
- IC50 [21]: > 100 µM
- F [22]: 98.7%
- IC50 [23]: 0.0009 µM
- inhibition (INH) [24]: >80%
- half-life [25]: 5.5 h
